In ChEMBL document CHEMBL5149972, “Novel Antimalarial Tetrazoles and Amides Active against the Hemoglobin Degradation Pathway in Plasmodium falciparum” (J Med Chem, 2021):
Values after ≈ are worked out from the molar mass of the structure shown. Active and inactive are the calls of the source. No cut-off for these calls is given here.

Legend:
Hemozoin = experiment: Inhibition of Beta-hematin assessed as bis-pyridyl-Fe(III)PPIX complex formation incubated for 5 hrs by NP40 detergent-mediated colorimetric assay
Plasmodium falciparum [1] = experiment: Antiplasmodial activity against Plasmodium falciparum NF54 expressing transgenic luciferase assessed as parasite kill rate at trophozoite stage incubated for 6 hrs by bioluminescence relative rate of kill (BRRoK) assay; format: functional, organism-based; conditions: RBC
Plasmodium falciparum [2] = experiment: Antiplasmodial activity against asexual blood stage Plasmodium falciparum 3D7 infected in human RBC assessed as parasite growth inhibition incubated for 72 hrs by SYBR Green dye based fluorescence assay; format: functional, organism-based
Summary of the method: (§1)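 Blood-stage cultures at 2% hematocrit, human O+ RBCs, RPMI 1640 + 25 mM HEPES, 0.5% Albumax-I, 23 mM bicarbonate, 92 μM hypoxanthine. Start at 0.5% parasitemia; 72 h at 37°C, 5% CO₂; freeze-thaw, then SYBR Green in saponin/Triton lysis buffer, 4 h RT dark; fluorescence ex 485/em 535 nm. 10-point curves, technical duplicates or triplicates, final 0.5% DMSO; four-parameter fit gives EC₅₀; mean ± std dev of biological replicates.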

Plasmodium falciparum [3] = experiment: Antiplasmodial activity against Plasmodium falciparum NF54 expressing transgenic luciferase assessed as parasite kill rate at trophozoite stage incubated for 72 hrs by bioluminescence relative rate of kill (BRRoK) assay; format: functional, organism-based; conditions: RBC
[4] = (§2) Cytotoxicity against human HepG2 cells assessed as reduction in cell viability incubated for 72 hrs by CellTiter-Glo assay; format: toxicity, cell-based; conditions: HepG2 cells
Plasmodium falciparum [5] = experiment: Antiplasmodial activity against drug resistant Plasmodium falciparum Dd2 infected in human RBC assessed as parasite growth inhibition incubated for 72 hrs by SYBR Green dye based fluorescence assay; format: functional, organism-based; summary of the method: as §1
HepG2 = experiment: as §2; format: toxicity, cell-based; conditions: hepg2, 72 h
[6] = Kinetic solubility of compound in PBS at pH 6.5 by HPLC analysis; format: physicochemical; conditions: read-out: Kinetic_solubility
[7] = Kinetic solubility of compound in PBS at pH 2 by HPLC analysis; format: physicochemical; conditions: read-out: Kinetic_solubility
[8] = Metabolic stability in human liver microsomes assessed as intrinsic clearance per mg of protein at 1 uM incubated for 60 mins presence of NADPH regenerating buffer system by LC-MS analysis; format: ADME, Microsome; conditions: 1 h
[9] = Plasmodium falciparum, 3D7, Erythrocyte, 72 h
[10] = Plasmodium falciparum, Dd2, Erythrocyte, 72 h

Compound | EC50 (Plasmodium falciparum [2]; [9]) | EC50 (Plasmodium falciparum [5]; [10]) | CC50 (HepG2) | other results
Cc1cc(Nc2ccc3ccccc3c2)n2ncnc2n1 |  |  |  | IC50 (Hemozoin): > 1000 µM
CC(=O)c1ccc(NC(=O)c2ccc(NC(=O)C3COc4ccccc4O3)cc2)cc1 (stereo unspecified) | 0.71 µM |  |  | Activity (Plasmodium falciparum [1]): Active; Activity (Plasmodium falciparum [3]): Active; CC50 at 72 h [4]: > 30 µM
CCC(C(=O)Nc1cccc(Cl)c1)N1C(=O)C(C)N=C(c2ccccc2)c2ccccc21 (stereo unspecified) | 0.31 µM |  |  | Activity (Plasmodium falciparum [1]): Active; Activity (Plasmodium falciparum [3]): Active; CC50 at 72 h [4]: > 30 µM
CCc1ccccc1N(C)C(=O)C(c1cncnc1)N(Cc1cccc(C(F)(F)F)c1)C1CC1 (racemic) | 0.24 µM | 0.57 µM | > 25 µM | 
Cc1ncc(C(C(=O)N(C)c2ccccc2C)N(Cc2cccc(C(F)(F)F)c2)C2CC2)cn1 (racemic) | 7.5 µM | 7.7 µM | > 30 µM | 
Cc1ccccc1-n1nnnc1C(c1cccnc1)N(C)Cc1cc(C(F)(F)F)ccc1F (racemic) | 1 µM | 2.5 µM |  | 
COc1ccc(C(F)(F)F)cc1CN(C)C(c1cccnc1)c1nnnn1-c1ccccc1C (racemic) | 1.3 µM |  |  | EC50 (Plasmodium falciparum [5]; rbc): 3.7 µM
Cc1ccccc1-n1nnnc1C(c1cncnc1)N(Cc1cc(F)cc(C(F)(F)F)c1)C1CC1 (racemic) | 0.37 µM |  |  | EC50 (Plasmodium falciparum [5]; rbc): 1.2 µM; CC50 at 72 h [4]: 36 µM
COc1ccccc1CN(C)C(c1ccccc1)c1nnnn1-c1ccccc1C (racemic) | 9.7 µM | 10 µM |  | 
Cc1ccccc1-n1nnnc1C(c1cccnc1)N(Cc1cc(C(F)(F)F)ccc1F)C1CC1 (racemic) | 0.6 µM | 0.67 µM |  | 
COc1ccc(Br)cc1CN(C)C(c1ccccc1)c1nnnn1-c1ccccc1C (racemic) |  | 5.4 µM | > 30 µM | EC50 (Plasmodium falciparum [2]; rbc): 3.5 µM; IC50 (Hemozoin): > 1000 µM
O=C(C(c1cccnc1)N(Cc1cccc(C(F)(F)F)c1)C1CC1)N1CCCCC1 (racemic) | 1.8 µM | 4.2 µM | > 20 µM | solubility kinetic [6]: 25 µg/mL (≈ 59.9 µM); solubility kinetic [7]: > 100 µg/mL; CLH [8]: 244 µL/min/mg
Cc1ccccc1-n1nnnc1C(c1cncnc1)N(Cc1ccc(F)c(C(F)(F)F)c1)C1CC1 (racemic) | 0.47 µM | 0.68 µM |  | 
CCCN(C(c1cncnc1)c1nnnn1-c1ccccc1C)C1(c2cccc(C(F)(F)F)c2)CC1 (racemic) | 0.31 µM | 0.52 µM |  | 
CN(C(=O)C(c1cncnc1)N(Cc1cccc(C(F)(F)F)c1)C1CC1)c1ccccc1 (racemic) | 0.72 µM | 2 µM | > 30 µM | 
COc1ccc(C(F)(F)F)cc1CN(C1CC1)C(c1cccnc1)c1nnnn1-c1ccccc1C (racemic) | 0.49 µM | 0.48 µM |  | solubility kinetic [6]: 1.6 µg/mL (≈ 3.24 µM); solubility kinetic [7]: 12.5 µg/mL (≈ 25.3 µM); CLH [8]: 154 µL/min/mg
CCCN(C(C(=O)N(C)c1ccccc1C)c1cccnc1)C1(c2cccc(C(F)(F)F)c2)CC1 (racemic) | 0.21 µM | 0.33 µM | > 15 µM | 
COc1ccc(C(F)(F)F)cc1CN(C)C(c1ccccc1)c1nnnn1-c1ccccc1C (racemic) | 1.7 µM | 3.7 µM |  | 
CN(Cc1cc(C(F)(F)F)ccc1F)C(c1cccnc1)c1nnnn1C1CCCCC1 (racemic) | 1.7 µM | 2.6 µM |  | 
Cc1ccccc1N(C)C(=O)C(c1cccnc1)N(Cc1cccc(OC(F)(F)F)c1)C1CC1 (racemic) | 0.32 µM | 0.52 µM | > 30 µM | 
Cc1ccccc1N(C)C(=O)C(c1cccnc1)N(Cc1cccc(C(F)(F)F)c1)C1CC1 (racemic) | 0.34 µM | 0.59 µM | > 30 µM | solubility kinetic [6]: 6.3 µg/mL (≈ 13.9 µM); solubility kinetic [7]: > 100 µg/mL; CLH [8]: 781 µL/min/mg
Cc1ccccc1-n1nnnc1C(C1CC1)N(Cc1cccc(C(F)(F)F)c1)C1CC1 (racemic) | 4.7 µM | 3.2 µM |  | 

Compound | EC50 (Plasmodium falciparum [2]; [9]) | EC50 (Plasmodium falciparum [5]; [10]) | CC50 (HepG2) | other results
Cc1ncccc1C(c1nnnn1C1CC1)N(C1CC1)C1(c2cccc(C(F)(F)F)c2)CC1 (racemic) | 14 µM | 16 µM | > 30 µM | 
FC(F)(F)c1cccc(CN(C2CC2)C(c2cccnc2)c2nnnn2C2CC2)c1 (racemic) | 1.5 µM | 3 µM |  | 
Cc1ccccc1N(C)C(=O)C(c1cccnc1)N(Cc1cccc(SC(F)(F)F)c1)C1CC1 (racemic) | 0.31 µM | 0.39 µM | > 30 µM | 
CCCN(C(c1cccnc1)c1nnnn1-c1ccccc1C)C1(c2cccc(C(F)(F)F)c2)CC1 (racemic) | 0.23 µM | 0.41 µM | 10 µM | 
Cc1ccccc1N(C)C(=O)C(c1cncnc1)N(Cc1cccc(OC(F)(F)F)c1)C1CC1 (racemic) | 0.24 µM | 0.59 µM | > 30 µM | 
Cc1ccccc1-n1nnnc1C(c1cncnc1)N(Cc1cccc(C(F)(F)F)c1F)C1CC1 (racemic) | 0.47 µM | 0.71 µM |  | 
Cc1ccccc1N(C)C(=O)C(c1cncnc1)N(Cc1cccc(C(F)(F)F)c1)C1CC1 (racemic) | 0.4 µM | 0.79 µM | > 30 µM | solubility kinetic [6]: > 45 µg/mL; solubility kinetic [7]: 11 µg/mL (≈ 24.2 µM); CLH [8]: 531 µL/min/mg
Cc1ccccc1N(C)C(=O)C(c1cncnc1)N(Cc1cccc(SC(F)(F)F)c1)C1CC1 (racemic) | 0.26 µM | 1 µM | > 30 µM | 
CCc1ccccc1N(C)C(=O)C(c1cccnc1)N(Cc1cccc(C(F)(F)F)c1)C1CC1 (racemic) | 0.19 µM | 0.48 µM | > 20 µM | 
COc1ccc(C(F)(F)F)cc1CN(C)C(c1cccnc1)c1nnnn1-c1ccccc1C (single isomer, unassigned; (+)) |  |  |  | EC50 (Plasmodium falciparum [2]; rbc): 1.5 µM; EC50 (Plasmodium falciparum [5]; rbc): 2.5 µM
Cc1ccccc1-n1nnnc1C(c1cncnc1)N(Cc1cc(F)cc(C(F)(F)F)c1)C1CC1 (single isomer, unassigned; (+)) |  |  |  | EC50 (Plasmodium falciparum [2]; rbc): 0.35 µM; EC50 (Plasmodium falciparum [5]; rbc): 2.5 µM
COc1ccc(Br)cc1CN(C)C(c1ccccc1)c1nnnn1-c1ccccc1C (single isomer, unassigned; (+)) |  |  |  | EC50 (Plasmodium falciparum [2]; rbc): 1.5 µM; EC50 (Plasmodium falciparum [5]; rbc): 3 µM
COc1ccc(C(F)(F)F)cc1CN(C)C(c1cccnc1)c1nnnn1-c1ccccc1C (single isomer, unassigned; (-)) |  |  |  | EC50 (Plasmodium falciparum [5]; rbc): 1.7 µM
Cc1ccccc1-n1nnnc1C(c1cncnc1)N(Cc1cc(F)cc(C(F)(F)F)c1)C1CC1 (single isomer, unassigned; (-)) |  |  | > 30 µM | EC50 (Plasmodium falciparum [2]; rbc): 0.42 µM; EC50 (Plasmodium falciparum [5]; rbc): 2.6 µM
COc1ccc(Br)cc1CN(C)C(c1ccccc1)c1nnnn1-c1ccccc1C (single isomer, unassigned; (-)) |  |  |  | EC50 (Plasmodium falciparum [2]; rbc): 4.4 µM; EC50 (Plasmodium falciparum [5]; rbc): 4 µM
O[C@@H](c1cc(C(F)(F)F)nc2c(C(F)(F)F)cccc12)[C@H]1CCCCN1 [(S,R)-MEFLOQUINE] |  |  |  | IC50 (Hemozoin): 60 µM
CCN(CC)Cc1cc(Nc2ccnc3cc(Cl)ccc23)ccc1O [AMODIAQUINE] |  |  |  | IC50 (Hemozoin): 8.6 µM
C[C@H]1[C@H](OC(=O)CCC(=O)O)O[C@@H]2O[C@@]3(C)CC[C@H]4[C@H](C)CC[C@@H]1[C@@]24OO3 [ARTESUNATE] |  |  |  | IC50 (Hemozoin): > 1000 µM
C[C@H]1c2cccc(O)c2C(=O)C2=C(O)[C@]3(O)C(=O)C(C(N)=O)=C(O)[C@@H](N(C)C)[C@@H]3[C@@H](O)[C@@H]21 [DOXYCYCLINE] |  |  |  | IC50 (Hemozoin): > 1000 µM
Cc1cc(Nc2ccc(S(F)(F)(F)(F)F)cc2)n2nc(C(C)(F)F)nc2n1 [DSM-265] | 0.005 µM |  |  | Activity (Plasmodium falciparum [1]): Active; Activity (Plasmodium falciparum [3]): Active; CC50 at 72 h [4]: > 30 µM
COc1ccc2nc3cc(Cl)ccc3c(Nc3cc(CN4CCCC4)c(O)c(CN4CCCC4)c3)c2n1 [PYRONARIDINE] |  |  |  | IC50 (Hemozoin): 2.2 µM
COc1ncnc(NS(=O)(=O)c2ccc(N)cc2)c1OC [SULFADOXINE] |  |  |  | IC50 (Hemozoin): > 1000 µM
